Assay results collected from several papers.
Compare with care: the assays were run in different laboratories.
Target: Serine/threonine-protein kinase pim-2 (PIM2, Homo sapiens, UniProt Q9P1W9)

| SMILES | observed | mode | method | tested at | measurement | result |
| --- | --- | --- | --- | --- | --- | --- |
| C1=C/COCc2cc(ccc2OCCN2CCCC2)Nc2nccc(n2)-c2cccc(c2)COC/1 | binding |  |  | 0.1 µM | remaining binding | 100% |
| C#Cc1cnc(Nc2ccnc(CO)c2)nc1Nc1ccccc1S(C)(=O)=NC#N (stereo not shown) | cell-free assay |  |  | 1 µM | remaining signal | 100% |
| C=CC(=O)N1CCC[C@@H](n2nc(-c3ccc(Oc4ccccc4)cc3)c3c(N)ncnc32)C1 | enzyme activity | inhibitor |  | 1 µM | inhibition | 3% |
| C#Cc1cc(-c2cc(Nc3nc(N[C@@H](C)c4ccc(F)cn4)ncc3Cl)n[nH]2)ccc1C=O | enzyme activity | inhibitor |  | 0.2 µM | inhibition | 2.74% |
| COc1ccc2oc(-c3ccc4nc(N)oc4c3)c/c(=N\c3ccccc3NC(=O)CCN)c2c1 | binding |  |  | 1 µM | remaining binding | 103% |
| CCCCC(=O)Nc1ccc(-c2ccc3ncn(CCC)c(=O)c3c2)cn1 | binding |  | competition with immobilised ligand | 0.5 µM | remaining binding | 100% |
| CN1CCN(C(=O)c2ccc(NC(=O)Nc3ccc(N(C)c4ccnc(Nc5ccc(CS(C)(=O)=O)cc5)n4)cc3)cc2)CC1 | binding |  |  | 1 µM | remaining binding | 100% |
| CC#CC(=O)N1CCC[C@H]1c1nc(-c2ccc(C(=O)Nc3ccccn3)cc2)c2c(N)nccn12 | enzyme activity | inhibitor |  | 1 µM | inhibition | 0% |
| Cc1ccc(NC(=O)c2ccnc(C(F)(F)F)c2)cc1-c1cc(OCCO)nc(N2CCOCC2)c1 | binding |  |  | 1 µM | remaining binding | 82% |
| N#Cc1ccc(NC(=O)Nc2ccccc2)cc1 | cell-free assay |  | competition with immobilised ligand | 25 µM | remaining binding | 100% |
